A word on the IC50: it is the concentration at which inhibition is half-maximal.

In assay [1] the test system is Mus musculus. As to the kind of experiment: (§1) Analgesic activity was evaluated in mouse hotplate test; expressed as licking latency after 30 min of treatment at a dose of 10 ug intracerebroventricularly. Type of assay: functional. The gist of the method: (§2)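 Male Swiss albino mice (23-30 g); icv injection under brief anaesthesia, 5 μL into the lateral ventricle, in saline or H2O/DMSO (2:1). Hot plate: latency to licking of fore or hind paws timed with a stopwatch before injection and every 15 min up to 60 min. Pretest scores below 12 or over 18 s rejected; cutoff 45 s.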

In assay [2] the test system is Mus musculus. In words: (§3) Analgesic activity was evaluated in mouse hotplate test; expressed as licking latency after 15 min of treatment at a dose of 10 ug intracerebroventricularly. Type of assay: functional. The procedure, abridged:
as §2

Assay [3] deals with Mus musculus. In words: (§4) Analgesic activity was evaluated in mouse hotplate test; expressed as licking latency after 45 min of treatment at a dose of 10 ug intracerebroventricularly. Type of assay: functional. The gist of the method:
as §2

For assay [4], the system named is Mus musculus. In words: Analgesic activity was evaluated in mouse hotplate test; expressed as licking latency before treatment at a dose of 25 ug intracerebroventricularly. Type of assay: functional. The gist of the method:
(§5)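 Male Swiss albino mice (23-30 g); icv injection of 5 μL (saline or H2O/DMSO 2:1) under brief anaesthesia. Paw-licking latency (s) on hot plate read before injection and every 15 min up to 60 min. Mice with pretest latency below 12 or over 18 s excluded; cutoff 45 s. Statistics against saline- or vehicle-treated controls.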

In assay [5] the test system is Mus musculus. In words: Analgesic activity was evaluated in mouse hotplate test; expressed as licking latency after 30 min of treatment at a dose of 25 ug intracerebroventricularly. Type of assay: functional. The gist of the method:
as §5

Assay [6] concerns Mus musculus. As to the kind of experiment: Percentage analgesic efficacy when compared to morphine at 10 ug intracerebroventricularly. Type of assay: functional. The procedure, abridged: (§6)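 Male Swiss albino mice, hot-plate test, paw-licking latency; pretest 12–18 s required, cutoff 45 s. Icv injection of 5 μL under brief anaesthesia, in saline or H2O/DMSO 2:1, at maximal soluble dose. Latency read before and every 15 min after dosing. Efficacy = (peak latency − pretest) as % of the same value for morphine 10 μg/mouse icv; non-significant effects scored 0.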

Assay [7] concerns Mus musculus. As to the kind of experiment: Analgesic activity was evaluated in mouse hotplate test; expressed as licking latency before treatment at a dose of 10 ug intracerebroventricularly. Type of assay: functional. The gist of the method: as §5
In assay [8] the test system is Mus musculus. The assay is described as §3. Type of assay: functional. The gist of the method:
as §5
The source holds these as a separate data set.

Assay [9] relates to Mus musculus. As to the kind of experiment: Percentage analgesic efficacy when compared to morphine at 50 ug intracerebroventricularly. Type of assay: functional. The procedure, abridged:
as §6

Assay [10] deals with Rattus norvegicus. As to the kind of experiment: Antihyperalgesic activity was evaluated in rat (dx) paw pressure test after 60 min at a dose of 50 ug intracerebroventricularly.
The subject of assay [11] is Mus musculus. As to the kind of experiment: Analgesic activity was evaluated in mouse hotplate test; expressed as licking latency after 45 min of treatment at a dose of 50 ug intracerebroventricularly. Type of assay: functional. The gist of the method: as §5
Assay [12] relates to Rattus norvegicus. As to the kind of experiment: Antihyperalgesic activity was evaluated in rat (sn) paw pressure test after 30 min at a dose of 50 ug intracerebroventricularly.
For assay [13], the system named is Mus musculus. In words: Analgesic activity was evaluated in mouse hotplate test; expressed as licking latency after 30 min of treatment at a dose of 50 ug intracerebroventricularly. Type of assay: functional. The gist of the method:
as §5

For assay [14], the system named is Rattus norvegicus. As to the kind of experiment: Antihyperalgesic activity was evaluated in rat (dx) paw pressure test after 45 min at a dose of 50 ug intracerebroventricularly.
Assay [15] relates to Mus musculus. As to the kind of experiment: Analgesic activity was evaluated in mouse hotplate test; expressed as licking latency after 15 min of treatment at a dose of 25 ug intracerebroventricularly. Type of assay: functional. The procedure, abridged: as §5
Assay [16] concerns Mus musculus. Described as §1. Type of assay: functional. The gist of the method:
as §5
This is another data set of the same source.

For assay [17], the system named is Mus musculus. As to the kind of experiment: Analgesic activity was evaluated in mouse hotplate test; expressed as licking latency after 45 min of treatment at a dose of 25 ug intracerebroventricularly. Type of assay: functional. The gist of the method: as §5
Assay [18] relates to Rattus norvegicus. As to the kind of experiment: Antihyperalgesic activity was evaluated in rat (sn) paw pressure test after 45 min at a dose of 50 ug intracerebroventricularly.
Assay [19] relates to Mus musculus. The assay is described as §4. Type of assay: functional. The gist of the method:
as §5
This is another data set of the same source.

Assay [20] has as its target Voltage-dependent N-type calcium channel subunit alpha-1B (Rattus norvegicus) (UniProt Q02294). As to the kind of experiment: In vitro antagonism of N-type calcium channels expressed in PC12 cells was determined as the increase in intracellular calcium influx in the presence of 10 uM nifedipine.
Assay [21] has as its system Rattus norvegicus. As to the kind of experiment: Antihyperalgesic activity was evaluated in rat (dx) paw pressure test after 30 min at a dose of 50 ug intracerebroventricularly.
Assay [22] deals with Mus musculus. In words: Analgesic activity was evaluated in mouse hotplate test; expressed as licking latency after 15 min of treatment at a dose of 50 ug intracerebroventricularly. Type of assay: functional. The procedure, abridged: as §5
Assay [23] deals with Rattus norvegicus. As to the kind of experiment: Antihyperalgesic activity was evaluated in rat (sn) paw pressure test after 60 min at a dose of 50 ug intracerebroventricularly.
Assay [24] has as its system Rattus norvegicus. In words: Antihyperalgesic activity was evaluated in rat (dx) paw pressure test after 30 min at a dose of 40 ug intracerebroventricularly.
Assay [25] deals with Voltage-dependent N-type calcium channel subunit alpha-1B (Rattus norvegicus) (UniProt Q02294). As to the kind of experiment: In vitro antagonism of N-type calcium channels expressed in PC12 cells was determined as the increase in intracellular calcium influx.
Assay [26] relates to Rattus norvegicus. As to the kind of experiment: Antihyperalgesic activity was evaluated in rat (dx) paw pressure test after 45 min at a dose of 40 ug intracerebroventricularly.
Assay [27] is filed under the species Mus musculus. As to the kind of experiment: Percentage analgesic efficacy when compared to morphine. Type of assay: functional. More on the design: concentration or dose not given beside the values. The gist of the method:
as §6

In assay [28] the test system is Rattus norvegicus. In words: Antihyperalgesic activity was evaluated in rat (sn) paw pressure test after 60 min at a dose of 40 ug intracerebroventricularly.
The subject of assay [29] is Mus musculus. In words: Analgesic activity was evaluated in mouse hotplate test; expressed as licking latency after 30 min of treatment at a dose of 40 ug intracerebroventricularly. Type of assay: functional. The gist of the method: as §5
The subject of assay [30] is Mus musculus. As to the kind of experiment: Analgesic activity was evaluated in mouse hotplate test; expressed as licking latency after 15 min of treatment at a dose of 40 ug intracerebroventricularly. Type of assay: functional. The gist of the method:
as §5

Assay [31] has as its system Rattus norvegicus. As to the kind of experiment: Antihyperalgesic activity was evaluated in rat (sn) paw pressure test after 45 min at a dose of 40 ug intracerebroventricularly.
Assay [32] deals with Rattus norvegicus. In words: Antihyperalgesic activity was evaluated in rat (dx) paw pressure test after 60 min at a dose of 40 ug intracerebroventricularly.
Assay [33] deals with Mus musculus. In words: Analgesic activity was evaluated in mouse hotplate test; expressed as licking latency after 45 min of treatment at a dose of 40 ug intracerebroventricularly. Type of assay: functional. The gist of the method: as §5
Assay [34] concerns Rattus norvegicus. In words: Antihyperalgesic activity was evaluated in rat (sn) paw pressure test after 30 min at a dose of 40 ug intracerebroventricularly.
The subject of assay [35] is Rattus norvegicus. In words: Antihyperalgesic activity was evaluated in rat (sn) paw pressure test after 30 min at a dose of 10 ug intracerebroventricularly.
The test system of assay [36] is Rattus norvegicus. As to the kind of experiment: Antihyperalgesic activity was evaluated in rat (sn) paw pressure test after 60 min at a dose of 10 ug intracerebroventricularly.
Assay [37] relates to Rattus norvegicus. As to the kind of experiment: Antihyperalgesic activity was evaluated in rat (dx) paw pressure test after 60 min at a dose of 10 ug intracerebroventricularly.
In assay [38] the test system is Rattus norvegicus. In words: Antihyperalgesic activity was evaluated in rat (dx) paw pressure test after 45 min at a dose of 10 ug intracerebroventricularly.
Assay [39] deals with Rattus norvegicus. As to the kind of experiment: Antihyperalgesic activity was evaluated in rat (dx) paw pressure test after 30 min at a dose of 10 ug intracerebroventricularly.
The test system of assay [40] is Rattus norvegicus. As to the kind of experiment: Antihyperalgesic activity was evaluated in rat (sn) paw pressure test after 45 min at a dose of 10 ug intracerebroventricularly.
The test system of assay [41] is Mus musculus. In words: Analgesic activity was evaluated in mouse hotplate test; expressed as licking latency after 15 min of treatment at a dose of 5 ug intracerebroventricularly. Type of assay: functional. The gist of the method: as §5
In assay [42] the test system is Mus musculus. As to the kind of experiment: Analgesic activity was evaluated in mouse hotplate test; expressed as licking latency after 30 min of treatment at a dose of 5 ug intracerebroventricularly. Type of assay: functional. The procedure, abridged: as §5
The test system of assay [43] is Mus musculus. In words: Analgesic activity was evaluated in mouse hotplate test; expressed as licking latency after 45 min of treatment at a dose of 5 ug intracerebroventricularly. Type of assay: functional. The gist of the method: as §5

Sequence of Voltage-dependent N-type calcium channel subunit alpha-1B (Rattus norvegicus) (Q02294 whole entry, looked up): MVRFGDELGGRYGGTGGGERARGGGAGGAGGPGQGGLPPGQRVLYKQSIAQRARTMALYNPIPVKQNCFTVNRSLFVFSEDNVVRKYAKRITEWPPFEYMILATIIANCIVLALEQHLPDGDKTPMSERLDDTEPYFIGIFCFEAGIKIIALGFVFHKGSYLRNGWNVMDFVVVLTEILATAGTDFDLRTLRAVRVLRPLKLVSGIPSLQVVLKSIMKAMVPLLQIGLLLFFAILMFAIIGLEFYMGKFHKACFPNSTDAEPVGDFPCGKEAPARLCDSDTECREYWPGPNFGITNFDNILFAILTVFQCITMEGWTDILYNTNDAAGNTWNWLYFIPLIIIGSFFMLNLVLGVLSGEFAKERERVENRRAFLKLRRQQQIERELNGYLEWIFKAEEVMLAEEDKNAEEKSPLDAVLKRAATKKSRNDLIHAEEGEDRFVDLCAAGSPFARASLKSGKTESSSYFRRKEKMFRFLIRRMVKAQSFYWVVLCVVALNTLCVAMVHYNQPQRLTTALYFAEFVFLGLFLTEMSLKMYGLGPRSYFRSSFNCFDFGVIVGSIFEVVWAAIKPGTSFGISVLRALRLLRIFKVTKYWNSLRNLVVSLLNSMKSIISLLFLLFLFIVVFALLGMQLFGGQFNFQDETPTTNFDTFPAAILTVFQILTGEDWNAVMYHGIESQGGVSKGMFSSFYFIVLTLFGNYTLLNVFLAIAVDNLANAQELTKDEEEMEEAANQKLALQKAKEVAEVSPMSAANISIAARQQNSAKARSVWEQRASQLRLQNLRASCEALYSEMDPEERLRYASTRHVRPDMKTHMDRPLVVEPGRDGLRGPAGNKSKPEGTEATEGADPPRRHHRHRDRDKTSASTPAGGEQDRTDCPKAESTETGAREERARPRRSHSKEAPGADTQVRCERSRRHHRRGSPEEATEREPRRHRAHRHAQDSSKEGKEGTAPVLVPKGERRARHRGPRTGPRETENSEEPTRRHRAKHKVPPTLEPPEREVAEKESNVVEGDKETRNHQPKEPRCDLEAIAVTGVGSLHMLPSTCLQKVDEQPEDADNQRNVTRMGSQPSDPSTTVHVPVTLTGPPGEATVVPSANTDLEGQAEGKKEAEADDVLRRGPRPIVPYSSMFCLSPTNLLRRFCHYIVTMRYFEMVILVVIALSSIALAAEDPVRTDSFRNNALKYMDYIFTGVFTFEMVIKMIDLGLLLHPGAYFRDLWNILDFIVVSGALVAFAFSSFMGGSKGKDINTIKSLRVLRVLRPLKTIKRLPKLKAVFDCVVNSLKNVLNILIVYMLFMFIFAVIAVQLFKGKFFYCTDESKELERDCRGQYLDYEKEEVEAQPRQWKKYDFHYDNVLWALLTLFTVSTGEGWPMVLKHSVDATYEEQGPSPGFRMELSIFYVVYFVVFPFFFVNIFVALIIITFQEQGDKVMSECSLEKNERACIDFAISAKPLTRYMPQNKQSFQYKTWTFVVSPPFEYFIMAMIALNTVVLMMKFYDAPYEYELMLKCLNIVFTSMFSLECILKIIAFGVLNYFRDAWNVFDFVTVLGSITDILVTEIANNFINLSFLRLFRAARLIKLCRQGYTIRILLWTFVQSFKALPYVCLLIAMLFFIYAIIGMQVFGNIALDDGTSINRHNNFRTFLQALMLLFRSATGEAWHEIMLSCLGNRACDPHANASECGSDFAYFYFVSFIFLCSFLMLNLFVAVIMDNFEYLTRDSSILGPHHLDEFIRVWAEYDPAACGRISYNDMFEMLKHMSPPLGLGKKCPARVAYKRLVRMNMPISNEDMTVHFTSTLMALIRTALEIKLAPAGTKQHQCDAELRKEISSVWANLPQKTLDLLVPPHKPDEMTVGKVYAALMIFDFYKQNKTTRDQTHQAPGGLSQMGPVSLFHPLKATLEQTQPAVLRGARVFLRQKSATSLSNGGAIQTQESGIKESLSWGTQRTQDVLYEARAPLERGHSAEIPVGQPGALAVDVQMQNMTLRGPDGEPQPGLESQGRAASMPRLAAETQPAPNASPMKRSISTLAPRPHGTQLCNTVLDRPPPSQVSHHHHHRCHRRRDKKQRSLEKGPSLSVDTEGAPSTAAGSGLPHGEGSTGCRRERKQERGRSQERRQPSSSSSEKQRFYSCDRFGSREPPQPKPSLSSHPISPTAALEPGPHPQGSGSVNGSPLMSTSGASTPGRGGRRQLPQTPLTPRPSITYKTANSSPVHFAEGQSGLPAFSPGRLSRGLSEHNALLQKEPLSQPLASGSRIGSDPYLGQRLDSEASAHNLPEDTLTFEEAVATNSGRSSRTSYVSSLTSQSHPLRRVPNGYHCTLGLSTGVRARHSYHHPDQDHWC

With `CN1CC[C@]23c4c5ccc(O)c4O[C@H]2[C@@H](O)C=C[C@H]3[C@H]1C5` [MORPHINE], the Latency in [1] is 27.7 s; in [2], 28.6 s; in assay [3], 22.4 s.

In the case of `Cl.NC1CCN(C(=O)CCC(c2ccc(F)cc2)c2ccc(F)cc2)CC1`, the Activity in assay [4] was 13.9 s; in assay [5], 23.9 s; in [7], 14.3 s; in assay [8], 15.7 s; in assay [10], 59.3 g; in assay [11] it was 29.5 s. The Activity stood at 62.3 g in assay [12]; 31.7 s in assay [13]; 54.8 g in assay [14]; 24.6 s in assay [15]; 16.1 s in assay [16]; 20.5 s in assay [17]. Also, the Activity in [18] is 55.6 g; in [19], 16.4 s; in assay [21], 55.1 g; in [22], 34.1 s; in assay [23] it was 54.7 g. Further, the Efficacy in [6] came out at 0%; in [9], 147%. The IC50 in assay [20] amounted to 2400 nM.

On to `CNC(CC(C)C)C(=O)NC1CCN(C(=O)CCC(c2ccc(F)cc2)c2ccc(F)cc2)CC1.Cl` (stereo not drawn), for which the Activity in assay [24] came out at 28.1 g; in assay [26], 33.4 g; in assay [28], 66.4 g; in assay [31], 61.3 g; in assay [32] it was 30.1 g; in assay [34] it was 55.7 g. Moreover, the IC50 in [25] came out at 3 µM. The compound also came in with an Efficacy in [27] of 56%. In addition, the Latency in assay [29] is recorded as 20.7 s; in assay [30] it was 21.5 s; in assay [33], 15.5 s.

Consider `CCCCNC1CCN(CCCC(c2ccccc2)c2ccccc2)CC1.O=C(O)C(=O)O`, for which the Activity in [35] worked out at 57.5 g; in assay [36], 63 g; in assay [37] it was 46.5 g; in assay [38] it was 52.6 g; in assay [39] it was 50.3 g; in assay [40], 61.2 g. The values for the Latency in assay [8], in [16] and in [19] were 22.6 s, 22.4 s and 15.8 s, respectively. This compound showed an Efficacy in assay [27] of 64%.

With `COc1ccc(CCNC2CCN(CCCC(c3ccccc3)c3ccccc3)CC2)cc1OC.O=C(O)C(=O)O`, the Latency in assay [41] stood at 17.7 s; in assay [42], 16.4 s; in [43] it was 16.8 s. For the same compound, the Efficacy in [27] was 0%.

Source of the values: ChEMBL document CHEMBL1139437, “Design, synthesis, and preliminary pharmacological evaluation of 4-aminopiperidine derivatives as N-type calcium channel blockers active on pain and neuropathic pain” (J Med Chem, 2004).
